JMJD2C inh = blocks human GASC-1 demethylase activity; Q9H3R0; 330,000 compounds, 0.069% hits; inhibition, % at 2.35 µM; AID 2099; GST-JMJD2C(1-420) H3K9me3 demethylation, DELFIA europium;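 active means more than half of a compound's replicate wells show inhibition beyond 50%, single wells judged on their own value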;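 further: signal counts dimethyl H3K9 product captured on neutravidin plate; 0% = median of DMSO wells and 100% = 0.3 times that DMSO median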
NR2E3 ag-1 = human photoreceptor-specific nuclear receptor agonism. inhibition of corepressor binding, % at 3.98 µM. 360,000 compounds, 0.35% hits. AID 602229. CHO-S Gal4-NCOR/VP16-NR2E3 two-hybrid, luciferase;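 active means inhibition above the mean of all tested compounds plus 3 SD, cut at about 70% in these data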;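 further: 0% = DMSO with NR2E3 transfected cells and 100% = cells lacking NR2E3 construct; higher means lower luciferase signal from less NR2E3 corepressor binding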
Target sequence (Q9Y5X4 whole entry, looked up, the tested form may be a part): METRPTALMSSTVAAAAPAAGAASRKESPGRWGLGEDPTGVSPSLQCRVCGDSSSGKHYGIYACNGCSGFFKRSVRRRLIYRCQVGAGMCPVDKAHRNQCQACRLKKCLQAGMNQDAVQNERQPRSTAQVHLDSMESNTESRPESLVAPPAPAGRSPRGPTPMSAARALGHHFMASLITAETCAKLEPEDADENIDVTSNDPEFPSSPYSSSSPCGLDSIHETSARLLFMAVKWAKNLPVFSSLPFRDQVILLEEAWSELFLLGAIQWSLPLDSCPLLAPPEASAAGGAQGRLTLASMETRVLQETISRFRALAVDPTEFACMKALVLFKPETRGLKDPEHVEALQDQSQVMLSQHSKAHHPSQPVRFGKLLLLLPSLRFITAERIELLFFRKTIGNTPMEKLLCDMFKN
NR2E3 ag-2 = NR2E3 (human) agonism; Q9Y5X4; GST-NR2E3/biotin-RetCOR TR-FRET, 1536-well; inhibition of corepressor binding, % at 4.78 µM; 320,000 compounds, 0.12% hits;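 active means percent inhibition above the cutoff of mean plus 3 SD of all tested compounds, set per screening campaign, cut at about 20% in these data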;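 further: 0% = DMSO wells and 100% = biotin wells as full block of FRET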
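Material – GST-tagged NR2E3 plus biotinylated RetCOR corepressor · Quantity – NR2E3 fusion 1.35 nM · Times – 5 h incubation at 4 °C · Medium – pH 7.5 Tris-based buffer · Technique – TR-FRET, Eu(K)-anti-GST donor, streptavidin-D2 acceptor, ex 340, em 617/671 nm · Benchmarks – high control biotin, low control 0.6% DMSO · Format – 1536-well plates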
SMARCA2 activ = activators of SMARCA2 function; MG213 cells, MMTV-luciferase reporter, dexamethasone, overnight; activation, % at 9.1 µM; 370,000 compounds, 1% hits; in the data active means activation above about 7.8%;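 further: 0% = vehicle wells and 100% = reference activator wells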
DAX1 inh-1 = DAX1 (NR0B1) inhibition, primary screen; 370,000 compounds, 1.1% hits; HEK293T StAR-luciferase reporter, SF-1/DAX-1 repression relief; inhibition, % at 6.8 µM;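 active means inhibition above the mean over all tested compounds plus 3 SD, cut at about 3.6% in these data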;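 further: 0% = DAX-1 cells with DMSO and 100% = cells lacking DAX-1 with DMSO; higher inhibition means more luminescence from relief of DAX-1 repression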
DAX1 inh-2 = NR0B1 (DAX1) inhibition. 340,000 compounds, 0.99% hits. P51843. AID 504766. HEK293 Gal4-DAX1 luciferase reporter, luminescence. inhibition, % at 6.75 µM;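 active means inhibition above the mean over all tested compounds plus 3 SD, cut at about 4.2% in these data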;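 further: 0% = DAX1-transfected cells with DMSO and 100% = empty-vector control cells with DMSO; inhibition shows as a rise in luminescence from relieved DAX1 repression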
DAX1 conf = confirmation of human DAX1 (NR0B1) inhibitors | shares compounds with DAX1 inh-1 | HEK293T StAR-promoter luciferase reporter, SF-1/DAX-1 repression | inhibition, % at 6.8 µM | 2,400 compounds, 87% hits | AID 652134;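 active means inhibition above the average of every tested compound plus 3 SD, cut at about 3.8% in these data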;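 further: 0% = DAX-1 cells with DMSO and 100% = no DAX-1 control cells with DMSO; active compounds raise luminescence by relieving repression of the StAR reporter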
SF1 AF2mut Luc = nonselective inhibitor or artifact in SF-1 mutant DAX1 counter-screen; shares compounds with DAX1 inh-1; 2,400 compounds, 78% hits; inhibition, % at 6.8 µM; HEK293 StAR-luciferase, SF-1 AF2 mutant, luminescence;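 active means inhibition above the mean of all tested compounds plus 3 SD, cut at about 3% in these data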;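 further: 0% = DAX-1 transfected cells with DMSO and 100% = cells without DAX-1 with DMSO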
* marks the source's active call; other numbers are inactive results; . = no result shown. This is a sample that favours compounds with a hit; in the whole collection about 3.2% have one here.

SMILES	JMJD2C inh	NR2E3 ag-1	NR2E3 ag-2	SMARCA2 activ	DAX1 inh-1	DAX1 inh-2	DAX1 conf	SF1 AF2mut Luc
CC(C)(C)c1ccc(C(=O)/C=C2\NC(=O)CS2)cc1	7.3	-145.9	0.5	-1.7	5.2*	-0.9	17.9*	9.2*
Cc1cc(C(=O)COC(=O)c2ccc(O)cc2O)c(C)n1C(C)C	.	-70.7	2.4	5.8	7.3*	1.5	9.8*	5.0*
COc1ccc(N2CC(C(=O)Nc3ccc(S(=O)(=O)Nc4nccs4)cc3)CC2=O)cc1 (stereo not given)	-3.4	1.1	2.5	-0.8	0.6	1.5	.	.
COc1ccc2oc(C(=O)Nc3nccs3)c(C)c2c1	3.6	-198.8	-10.1	1.3	12.2*	2.4	11.0*	7.7*
C/C(=N\NC(=S)NCCc1ccccc1)c1cccc(Br)c1	12.1	26.6	-1.9	-0.9	0.0	-0.2	.	.
O=C(OC12CCCN(C1)/C(=C/c1ccccc1)C2)c1ccc(F)cc1 (stereo not given)	.	.	.	-6.0	0.9	.	.	.
Cc1nnc(-c2ccccc2)o1	-4.0	-0.7	0.3	-3.4	0.1	0.6	.	.
COc1ccc(C(=O)NCCSc2ccccc2)cc1	-11.4	-146.2	-0.6	2.4	5.1*	-1.2	12.3*	5.2*
O=C1c2ccccc2C(c2nnnn2Cc2ccccc2)N1CCOc1ccccc1 (stereo not given)	.	-119.5	.	-0.2	7.2*	.	6.5*	4.1*
CC(=O)c1cc(-c2ccc(Oc3ccccc3)cc2)c(=O)n2c1CCC2	.	.	.	-1.1	-1.4	.	.	.
CCc1ccc(NC(=O)c2cnn(-c3ccccc3)c2C)cc1	3.7	-129.5	0.2	5.2	6.1*	-0.9	11.1*	6.0*
C=CC[N@@+]12CC[C@]34c5ccccc5N5/C=C6\C7N(/C=C(\C53)[C@@H](C[C@@H]41)/C(=C/CO)C2)c1ccccc1[C@@]71CC[N@@+]2(CC=C)C/C(=C\CO)[C@@H]6C[C@@H]12 (stereo not given in full)	.	0.1	2.4	-1.8	-1.1	-0.5	.	.
O=C(NOCc1ccccc1)c1ccc([N+](=O)[O-])cc1	2.8	-108.3	2.0	4.5	7.3*	0.4	9.7*	5.2*
CN(CC(=O)Nc1c(Cl)cccc1Cl)C(=O)CCC1CCCC1	4.7	5.7	2.2	-2.1	-0.1	-0.5	.	.
CC(=O)c1ccc2c(c1)Nc1ccccc1S2	-2.3	-5.8	-7.1	0.7	-0.3	0.1	.	.
COc1ccc(-c2nnc(-c3ccc(N)cc3)o2)cc1	1.8	-109.5	3.7	1.0	2.8	1.7	.	.
CCOc1cc(C2Nc3ccccc3C(=O)N2c2ccccc2)c(Br)cc1OCC(=O)O (stereo not given)	4.8	-11.1	3.2	-1.3	0.7	-0.9	.	.
COC(=O)C1CN(C2CCCC2)CCS(=O)(=O)N1Cc1ccc(C)cc1 (stereo not given)	.	.	.	-0.5	-1.5	.	.	.
Cc1cc(F)ccc1NC(=O)Nc1ccc2c(c1)OCO2	-17.1	-16.6	2.9	-2.2	0.5	0.2	.	.
O=c1[nH]c2ccc(NC(=S)NC3CCCCC3)cc2[nH]1	-25.1	-0.6	2.5	-4.7	-1.3	2.9	.	.
COc1ccc(NS(=O)(=O)c2cccc(C(=O)NCC3(N4CCCCC4)CCCCC3)c2)cc1	0.2	-25.4	-1.1	-1.7	7.8*	0.9	10.2*	5.4*
COc1ccc(-c2cnc3c(NC=O)cc(-c4ccccc4OC)cn23)cc1OC	.	14.5	.	4.1	10.9*	.	29.8*	-8.3
COc1ccc(C=NNC(=O)c2ccncc2)cc1	.	.	.	-5.8	0.7	.	.	.
C/C(=N\Nc1ccc(C(=O)O)cc1)c1ccc(-n2ccnc2)cc1	-15.4	-93.9	-2.2	2.5	6.8*	-1.2	8.3*	5.3*
CCN(CC(=O)Nc1ccc2c(c1)OCCO2)CC(=O)Nc1ccc(C)c(S(=O)(=O)N(C)C)c1	-2.2	-8.4	.	-1.7	-3.5	0.1	.	.
